Laboratory results taken from ChEMBL document CHEMBL1129511 (J Med Chem, 1996).

Experiments:
LoVo = test: Inhibitory concentration was evaluated against colorectal tumar cell line LoVo; format: functional, cell-based; conditions: Homo sapiens
How it was run: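 Cells were exposed to compound in microtitre plates for 1 h, washed, then grown a further 3 days at 37 °C. They were fixed with TCA, and adherent cellular protein was measured by SRB staining. IC50 is the concentration giving 50% growth inhibition.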

Bacteria [1] = test: Catalytic rate constant for bacterial Carboxypeptidase
How it was run: (§1)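 CPG2 kinetics adapted from the methotrexate CPG2 method. Prodrug and drug spectra were scanned from 200 to 350 nm, and the wavelength of maximal absorbance difference from glutamate release was chosen. Initial rates of prodrug conversion were measured at 1-100 µM prodrug with 0.05-1 Unit CPG2 to give Km and Vmax. kcat was Vmax divided by the amount of CPG2.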

[2] = Half life period was reported; format: ADME
Bacteria [3] = test: Michaelis-Menten constant for bacterial Carboxypeptidase; how it was run: as §1

CS(=O)(=O)OCCN(CCCl)c1ccc(C(=O)O)cc1
IC50 (LoVo): 80 µM

O=C(O)CC[C@H](NC(=O)c1ccc(N(CCCl)CCCl)cc1)C(=O)O
k cat (Bacteria [1]): 700 s⁻¹ | half-life [2]: 660 min | IC50 (LoVo): > 500 µM | Km (Bacteria [3]): 3.4 µM

O=C(O)CC[C@H](NC(=O)Sc1ccc(N(CCCl)CCCl)cc1)C(=O)O
k cat (Bacteria [1]): 4 s⁻¹ | half-life [2]: 32.2 min | IC50 (LoVo): 100 µM | Km (Bacteria [3]): 50 µM

O=C(O)CC[C@H](NC(=O)Nc1ccc(N(CCCl)CCCl)cc1)C(=O)O
k cat (Bacteria [1]): 7.5 s⁻¹ | half-life [2]: 16.9 min | IC50 (LoVo): 200 µM | Km (Bacteria [3]): 3 µM

CS(=O)(=O)OCCN(CCCl)c1ccc(C(=O)N[C@@H](CCC(=O)O)C(=O)O)cc1
k cat (Bacteria [1]): 583 s⁻¹ | half-life [2]: 46 min | IC50 (LoVo): > 500 µM | Km (Bacteria [3]): 3.4 µM

O=C(O)CC[C@H](NC(=O)Oc1ccc(N(CCCl)CCCl)cc1)C(=O)O
k cat (Bacteria [1]): 49 s⁻¹ | half-life [2]: 31 min | IC50 (LoVo): 200 µM | Km (Bacteria [3]): 1 µM

O=C(O)CC[C@H](NC(=O)Cc1ccc(N(CCCl)CCCl)cc1)C(=O)O
k cat (Bacteria [1]): 15 s⁻¹ | half-life [2]: 33 min | IC50 (LoVo): > 500 µM | Km (Bacteria [3]): 16 µM
